# SIAE primary = human SIAE inhibition, primary screen; Q9HAT2; SIAE FP-Rh probe binding, fluorescence polarization; inhibition, % at 9.66 µM; hit rate 0.69% among 370,000; AID 1053197;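 active means inhibition above a cutoff: mean of compounds within the control limits plus 3 SD of those, cut at about 17% in these data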
# PRMT1 inh = blocks human protein arginine methyltransferase 1; Q99873; hit rate 1.3% among 370,000; AID 652257; recombinant PRMT1, activity-based probe fluorescence polarization; inhibition, % at 2.79 µM;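 active means inhibition above about 21% made by adding two undisclosed values, limit read from the data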
# mABHD4 FP = inhibits mouse alpha/beta hydrolase domain 4; inhibition, % at 8.92 µM; hit rate 0.54% among 370,000; purified mABHD4, FP-Rh probe fluorescence polarization; AID 720543;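 active means inhibition exceeding the mean over every tested compound plus 3 SD, cut at about 30% in these data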
# Target sequence (Q8VD66 whole entry, looked up, the tested form may be a part): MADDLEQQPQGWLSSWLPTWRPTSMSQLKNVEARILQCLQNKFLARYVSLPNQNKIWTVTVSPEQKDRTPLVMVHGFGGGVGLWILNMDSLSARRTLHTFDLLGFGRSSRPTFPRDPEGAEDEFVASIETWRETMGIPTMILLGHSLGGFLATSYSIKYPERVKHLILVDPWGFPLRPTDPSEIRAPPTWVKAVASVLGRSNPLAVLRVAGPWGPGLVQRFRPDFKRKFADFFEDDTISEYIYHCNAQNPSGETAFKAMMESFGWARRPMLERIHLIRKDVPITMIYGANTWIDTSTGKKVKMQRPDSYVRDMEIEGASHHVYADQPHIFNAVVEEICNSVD
#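 assay system = mABHD4 protein | compound dosing = single nominal dose of 8.92 µM, 0.89% DMSO final | read-out basis = percent inhibition of probe binding, normalized to plate controls | schedule = Enzyme–compound pre-incubation 45 min, then probe 60 min, both 25 °C | detection = fluorescence polarization, excitation 525 nm, emission 598 nm, BODIPY TMR filters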
# HTRA1 inh = inhibitors of human serine peptidase HTRA1; inhibition, % at 5.96 µM; hit rate 0.5% among 340,000; Q92743; AID 504803; recombinant HTRA1, FP-rhodamine activity-based probe, fluorescence polarization; in the data active means inhibition above about 36%
# TCR-CD3 inh = inhibitors of human TCR-CD3 interaction; TAMRA-labeled TCR probe fluorescence, biochemical; inhibition, % at 9.4 µM; AID 651800; hit rate 0.37% among 360,000; in the data active means inhibition above about 19%;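 further: recombinant mutant TCR 2C K166C tagged with TAMRA read by polarization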
# PRMT1 confirm = PRMT1 (human) inhibition, FP confirmation; inhibition, % at 2.79 µM; AID 687036; recombinant His-PRMT1, activity-based probe fluorescence polarization; hit rate 42% among 3,300; shares compounds with PRMT1 inh;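 active means mean inhibition across replicates above the hit cutoff derived for the earlier primary screen, cut at about 22% in these data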
# Numbers stand for hits; . = inactive; / = no result shown. An excerpt weighted towards active compounds, which were near 2.5% of everything screened.
SMILES,SIAE primary,PRMT1 inh,mABHD4 FP,HTRA1 inh,TCR-CD3 inh,PRMT1 confirm
O=C(OCc1cn(Cc2ccccc2)nn1)N1CCOCC1,.,.,.,/,/,/
Cc1ccc(NC(=S)NC(=O)/C=C/c2ccco2)c(O)c1,.,28,.,.,.,.
CCCCOCCCNC(=O)C[C@H]1C[C@@]2(C(=O)OC)C(=C[C@H](C(C)C)O[C@@H]2C2CC2)N(CCc2ccc(OC)c(OC)c2)C1=O,.,.,.,/,/,/
Clc1ccc([C@H]2OC[C@@]3(CNCCN4CCOCC4)CS[C@H](c4ccc(Cl)cc4)N23)cc1,.,.,.,/,/,/
CCOC(=O)c1ccc(NC(=O)CSc2nnc(SCc3cccc4ccccc34)s2)cc1,.,.,.,/,/,/
N#Cc1cc(-c2ccccc2)cnc1Sc1ccccc1,.,.,.,.,.,/
CC(C)C(NC(=O)C1CCCCC1)C(=O)NCCc1ccccc1 (centres undefined),.,25,.,.,.,.
Cc1c(Cc2ccccc2)c(=O)oc2cc(OCc3nn[nH]n3)ccc12,.,.,.,.,.,/
COC(=O)CC1CCc2cc(C)cc(C(=O)CC(C)C)c2O1 (centres undefined),.,.,.,/,/,/
CC(CSc1n[nH]c(=S)s1)c1ccccc1 (centres undefined),.,40.7,.,.,.,73.8
Cc1nc2sc(C(c3ccco3)N3CCN(c4ccc(F)cc4)CC3)c(O)n2n1 (centres undefined),.,25,.,.,.,.
O=C(Cc1ccccc1)NC1CCCCN(Cc2cccc(Cl)c2)C1=O (centres undefined),.,.,.,/,/,/
N#CC1=C(N)C(C#N)(C#N)[C@H](c2c(F)cccc2F)[C@H]2CC3(CC=C12)OCCO3,.,26,.,.,.,.
COC(=O)[C@H](C(C)C)N1Cc2nnn(CC3CCCCC3)c2-c2ccccc2S1(=O)=O,.,.,.,/,/,/
COc1ccccc1NC(CC(=O)c1ccccc1)C(=O)OCC(=O)c1ccc(F)cc1 (centres undefined),.,35.3,.,.,.,.
O=C(Nc1ccccc1-c1ccccc1)c1ccccc1,.,.,.,.,.,/
CCn1cc(C(=O)N2CCn3c(nc4ccccc43)C2)c(=O)c2ccc(C)nc21,.,31,.,.,.,.
Nc1c(S(=O)(=O)c2ccccc2)c2nc3ccccc3nc2n1Cc1ccco1,.,32.6,.,.,.,.
O=C(CC(Nc1ccc(Cl)cc1Cl)C(=O)O)c1ccccc1 (centres undefined),.,39,.,.,.,.
Cc1ccc(-c2cc(C(=O)Nc3nccs3)c3ccccc3n2)o1,.,35.5,.,.,.,.
O=[N+]([O-])c1ccc(Cl)c(C2Nc3cccc4cccc(c34)N2)c1,.,53,.,.,.,26
Cc1cccc(NC(c2ccc(C)s2)c2ccc3ccc(C)nc3c2O)n1 (centres undefined),.,25.7,.,.,.,28.4
Cc1cc(C(=O)COc2cccnc2[N+](=O)[O-])c(C)n1Cc1cccs1,.,29,.,.,.,.
COc1ccccc1N1CCN(C2CC(=O)N(c3cccc(Cl)c3)C2=O)CC1 (centres undefined),.,.,.,.,.,/
CC(=C/c1ccccc1)/C=N/n1c(-c2ccco2)n[nH]c1=S,.,32,.,.,.,.
SMILES,SIAE primary,PRMT1 inh,mABHD4 FP,HTRA1 inh,TCR-CD3 inh,PRMT1 confirm
COc1cc2cc(CN(Cc3ccc4c(c3)OCO4)C(=O)c3ccco3)c(=O)[nH]c2cc1OC,.,45,.,.,.,.
COC(=O)c1ccc(-c2ccco2)n1Cc1nc(-c2ccc(OC)c(OC)c2)oc1C,.,29,.,.,.,.
CCCCCNC(=O)C(c1cccc2ccccc12)n1c(=O)c(-c2ccco2)nc2ccccc21 (centres undefined),.,32,.,/,.,.
COc1ccc(C(=O)NNS(=O)(=O)c2ccc(OC)cc2)cc1,.,.,.,.,.,/
O=C(O)c1ccccc1SC1CC(=O)N(c2ccc3c(c2)OCO3)C1=O (centres undefined),.,56,.,.,.,30
COC(=O)[C@]12C[C@H](CC(=O)NCCCN3CCCC3=O)C(=O)N(CCC3=CCCCC3)C1=C[C@H](C1CCCC1)O[C@@H]2C,.,.,.,/,/,/
CC(=O)N1CCN(C(=O)CCc2nnc(CCCCc3ccccc3)o2)CC1,.,.,.,.,.,/
Cc1ccccc1NC(=O)[C@@H]1CCCN1S(=O)(=O)c1cccc2cccnc12,.,.,.,/,/,/
